Activity calls are given as the source filed them. No cut-off for these calls is given here.
How the values were obtained:
HeLa = assay: Growth inhibition of human HeLa cells after 72 hrs by MTT assay; type: functional, cell-based
Method in brief: (§1)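 MTT viability assay. Cells seeded at 3 × 10^3 per well and allowed 24 h, then treated 72 h with a concentration series from 1 mM DMSO stocks. MTT (5 mg/ml in PBS) added for 5 h, formazan dissolved in DMSO, absorbance read at 570 nm.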

[1] = Drug uptake in cytoplasm of human MCF7 cells at 10 uM after 24 hrs by fluorescence microscopy; type: ADME, cell-based; conditions: mcf7, 24 h
Method in brief: (§2)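 MCF-7 cells seeded at 5 × 10^4 per well, exposed to compound at 10 μM for 24 h, then imaged by fluorescence microscopy for intracellular fluorescence and morphology.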

MCF7 [2] = assay: Growth inhibition of human MCF7 cells after 72 hrs by MTT assay; type: functional, cell-based; conditions: MCF7, 72 h; method in brief: as §1
MDA-MB-231 = assay: Growth inhibition of human MDA-MB-231 cells after 72 hrs ny MTT assay; type: functional, cell-based; conditions: MDA-MB-231, 72 h; method in brief: as §1
[3] = Drug uptake in nucleus of human MCF7 cells at 10 uM after 24 hrs by fluorescence microscopy; type: ADME, cell-based; conditions: mcf7, 24 h; method in brief: as §2
MCF7 [4] = assay: Induction of cell shrinking in human MCF7 cells at 10 uM after 24 hrs by fluorescence microscopy; type: functional, cell-based; method in brief: as §2
MCF7 [5] = assay: Induction of cell membrane changes in human MCF7 cells assessed as roughening and unevening of cell membrane surface at 10 uM after 24 hrs by fluorescence microscopy; type: functional; method in brief: as §2
[6] = Binding affinity to c-myc G-quadruplex DNA (unknown origin) assessed as increase in melting temperature by FRET assay
Method in brief: (§3)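 FAM/TAMRA dual-labelled c-myc oligonucleotide (1 μM) in Tris-KCl buffer pH 7.2, annealed at 92 °C for 5 min and slowly cooled to room temperature. Compound added at varying concentrations. Fluorescence melting curves recorded on a real-time PCR system, holding each temperature 30 s before each reading. Tm shift taken relative to the no-compound control.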

MCF7 [7] = assay: Induction of apoptosis in human MCF7 cells assessed as cell membrane rupture at 10 uM after 24 hrs by fluorescence microscopy; type: functional, cell-based; method in brief: as §2
[8] = Binding affinity to c-myc G-quadruplex DNA (unknown origin) assessed as hypochromism at IL absorption at 20 uM by electronic spectra titration method
Method in brief: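 Titration in Tris-KCl buffer pH 7.2 with ligand held at 20 μM and G4 DNA added stepwise. 3 min incubation before each UV-vis spectrum. Hypochromism read at the intraligand band (250–300 nm).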

[9] = Binding affinity to c-myc G-quadruplex DNA (unknown origin) assessed as change in melting temperature at 3 uM by FRET assay; method in brief: as §3
[10] = Binding affinity to c-myc G-quadruplex DNA (unknown origin) assessed as reduction in DNA CD signal strengths […] by CD spectroscopy; set-up: scale not given: the % may be the effect or the level left
Method in brief: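 CD of pre-folded c-myc G4 DNA (2 × 10^-6 M) in Tris-KCl buffer pH 7.2, 1 cm cell. Ligand added from 1 mM stock every 3 min, final range (0–118) × 10^-6 M.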

[11] = Binding affinity to c-myc G-quadruplex DNA (unknown origin) assessed as change in melting temperature at 1 uM by FRET assay; method in brief: as §3
[12] = Stabilization of c-myc G-quadruplex DNA (unknown origin) assessed as reduction in Taq polymerase-mediated 5' to 3' extension at 10 to 40 uM by PCR stop assay
Method in brief: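 PCR-stop assay in 1× PCR buffer with c-myc G4 DNA primer pair (10 pM each), dNTPs 0.16 mM, Taq 2.5 U and compound over 0–250 μM. Cycling: 94 °C 3 min, then 30 cycles of 94/58/72 °C for 30 s each. Products run on 15% native PAGE in TBE and silver stained.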

| Compound | IC50 (HeLa) | Drug uptake [1] | IC50 (MCF7 [2]) | IC50 (MDA-MB-231) | Drug uptake [3] | Activity (MCF7 [4]) | Activity (MCF7 [5]) | Activity [6] | Activity (MCF7 [7]) | Activity [8] | ΔTm [9] | Activity [10] | ΔTm [11] | Activity [12] |
| --- | --- | --- | --- | --- | --- | --- | --- | --- | --- | --- | --- | --- | --- | --- |
| Brc1ccccc1-c1nc2c3cccnc3c3ncccc3c2[nH]1 | 7.9 µM | Active | 27.3 µM | 36 µM | Active |  |  |  |  |  |  |  |  |  |
| c1ccc(-c2nc3c4cccnc4c4ncccc4c3[nH]2)cc1 | 5.1 µM | Not Active | 72.6 µM | 74.2 µM | Not Active |  |  |  |  |  |  |  |  |  |
| O=S(=O)(O)c1ccccc1-c1nc2c3cccnc3c3ncccc3c2[nH]1 | 240 µM | Not Active | 162 µM | 152 µM | Not Active |  |  |  |  |  |  |  |  |  |
| O=S(=O)(O)c1ccc(-c2nc3c4cccnc4c4ncccc4c3[nH]2)cc1 | 62.4 µM | Not Active | 184 µM | 60 µM | Not Active |  |  |  |  |  |  |  |  |  |
| Brc1ccc(-c2nc3c4cccnc4c4ncccc4c3[nH]2)cc1 | 8.5 µM | Active | 22.9 µM | 3.6 µM | Active | Active | <20% | Dose-dependent effect | Active | 9.4% | 6.4 °C | 23% | 3.4 °C | Dose-dependent effect |

— ChEMBL document CHEMBL3351432, “Microwave-assisted synthesis of phenanthroimidazole derivatives as stabilizer of c-myc G-quadruplex DNA” (Bioorg Med Chem, 2014)
